Source: PubChem BioAssay
HCT116 PTEN-null: growth suppressors of cells with PTEN tumor suppressor deletion | HCT116 PTEN-null viability, CellTiter-Glo, 60 h; active compounds read low | viability, % at 10 µM | 1.2% of 140,000 active;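 active means viability at or below a set limit, 4 SD under the median of all tested compounds, cut at about 3.7% in these data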;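 further: PTEN knockout HCT116 line with beta catenin targeted HCT116 as companion control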
HCT116 bCat-KO: beta-catenin-lacking colon tumor cell growth suppression | AID 818 | viability, % at 10 µM | HCT116 beta-catenin knockout viability, CellTiter-Glo, 60 h; active compounds read low | 1.5% of 140,000 active;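 active means viability at or under a set limit, the compound median less 4 SD, cut at about 6% in these data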;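 further: 0% = Hyamine 1622 control at 20 µM and 100% = untreated cell control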
Lmaj promast: Leishmania major promastigote growth inhibition. Leishmania major promastigotes, resazurin fluorescence viability. inhibition, % at 10 µM. 9% of 200,000 active; in the data active means inhibition above about 50%;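 further: promastigotes grown with compound for 44 hours at 28 °C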
PMI act: increases human mannose-6-phosphate isomerase activity; P34949; purified human PMI, coupled resazurin fluorescence, 20 min; active compounds read high; 1 = vehicle control, 0 substrate-free wells; activation factor at 20 µM; 0.005% of 190,000 active;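 active means activation factor of 2 or more at 20 µM, relative to plate controls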
Target sequence (P34949 whole entry, looked up): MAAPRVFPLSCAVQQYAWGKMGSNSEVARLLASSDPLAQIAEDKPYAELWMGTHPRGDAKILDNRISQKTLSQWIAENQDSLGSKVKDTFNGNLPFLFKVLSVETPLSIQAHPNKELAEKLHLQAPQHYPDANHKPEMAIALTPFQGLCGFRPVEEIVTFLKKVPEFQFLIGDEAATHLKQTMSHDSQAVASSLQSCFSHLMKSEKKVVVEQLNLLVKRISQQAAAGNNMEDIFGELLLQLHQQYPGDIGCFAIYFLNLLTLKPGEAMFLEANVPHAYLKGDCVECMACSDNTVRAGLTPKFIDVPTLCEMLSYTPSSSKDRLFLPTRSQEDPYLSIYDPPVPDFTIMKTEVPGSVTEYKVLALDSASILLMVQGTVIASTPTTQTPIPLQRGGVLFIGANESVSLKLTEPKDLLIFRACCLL
PMI act hi M6P: increases human PMI activity with near-saturating mannose 6-phosphate. P34949. coupled PMI enzyme assay, resazurin fluorescence, 20 min; active compounds read high; 1 = untreated enzyme, 0 = substrate-free blank. activation factor at 20 µM. 0.34% of 190,000 active. AID 1216;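 active means activation factor of 2 or more at 20 µM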
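Test system: human phosphomannose isomerase with PGI, G6PDH, diaphorase coupling enzymes; amount: 15 ng/mL PMI; incubation: enzyme reaction with compound 20 min at room temperature; technique: resorufin fluorescence (Ex 544/Em 590 nm) from resazurin via diaphorase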
* hit, by the source's call; x = no result given. Hits are enriched below; roughly 9.6% of the tested compounds scored in any of these assays.

SMILES	HCT116 PTEN-null	HCT116 bCat-KO	Lmaj promast	PMI act	PMI act hi M6P
O=C(NC1CCN(Cc2ccccc2)CC1)C(NS(=O)(=O)c1cccc2nsnc12)c1ccccc1 (stereo unspecified)	x	x	51.0*	1	1
O=C(Nc1nnc(-c2cccnc2)o1)c1cccc(Cl)c1	x	x	54.8*	1.3	1.3
COc1ccc2nc(N=NC3=C(O)CC(C)(C)CC3=O)sc2c1	x	x	-5.6	1.2	1.2
N=c1sccn1CC(=O)Nc1cc(S(=O)(=O)N2CCCC2)ccc1Cl	x	x	0.1	1.1	1.1
O=C(NC(=S)Nc1ccc(N2CCCCC2)cc1)c1ccc2c(c1)OCCO2	80.7	89.0	64.5*	0.8	0.8
COc1ccc(Nc2nnc(-c3ccc(N4CCOCC4)c([N+](=O)[O-])c3)c3ccccc23)cc1	51.7	41.2	56.9*	0.9	0.9
CC(C)Cc1nc2oc3c(N4CCN(CCO)CC4)ncnc3c2c2c1CCCC2	51.9	36.9	51.7*	1	1
COC(=O)CSc1nc(N)c2c3c(sc2n1)CCCC3	96.7	103.1	70.6*	1	1
CCCCC(=O)NC(c1ccc([N+](=O)[O-])cc1)c1c(O)ccc2ccccc12 (stereo unspecified)	15.8	22.9	99.5*	0.8	0.6
CC1CCCN(Cc2c(O)ccc3c(=O)c(-c4nc5ccccc5s4)c(N)oc23)C1 (stereo unspecified)	0.9*	1.0*	100.7*	0.9	1
Cc1nc(NC2=NCN(CCc3ccccc3)CN2)nc2c(C)cccc12	x	x	95.8*	x	x
O=C(Nc1nc2c(ccc3ccccc32)s1)c1cc([N+](=O)[O-])ccc1N1CCOCC1	x	x	20.8	1.1	0.9
CC1=Nc2cccc([N+](=O)[O-])c2NC(=O)C1	x	x	-5.5	1.1	1.1
COc1ccc(OCCC(=O)Nc2nccs2)cc1	x	x	-3.5	0.9	0.9
O=C(NC(=S)NNS(=O)(=O)c1ccc(Cl)cc1)c1cccnc1	x	x	-5.1	0.7	0.8
Cc1cc2cc(C#N)c(N3CCN(S(C)(=O)=O)CC3)nc2cc1C	98.2	95.7	10.8	1	1
Nn1c(Cc2cccc3ccccc23)nnc1SCCOc1ccc(F)cc1	86.1	86.3	5.3	0.9	0.9
Cc1cccn2c(=O)c(/C=C(\C#N)C(=O)NCc3ccco3)c(N3CCCCC3)nc12	69.7	69.9	19.1	0.8	0.9
C/C(=N\NC(=O)CC1N=C(Cc2ccccc2)NNC1=O)c1ccc(Cl)cc1Cl (stereo unspecified)	69.1	68.8	15.3	0.9	1
COC(=O)CC1C(=O)NCCN1C(=O)OC(C)(C)C (stereo unspecified)	x	x	2.3	1.1	1.2
CCCN(CC1CC1)C(=S)Nc1ccccc1F	x	x	-1.9	1	1
CC(C)c1ccccc1NC(=O)COc1ccc(C(=O)NCCc2ccccc2)cc1	81.9	84.9	71.4*	1	1
O=C(Nc1ccc(N2CCCC2)c(S(=O)(=O)Nc2cccc(C(F)(F)F)c2)c1)c1cccs1	28.4	50.7	91.5*	0.8	0.8
O=C1CNC(=O)N1CC(O)Cn1c2ccccc2c2ccccc21 (stereo unspecified)	x	x	-4.9	0.9	1
O=S(=O)(Nc1ccc(Cl)cc1)c1ccc(N2CCOCC2)c(NC(=S)NC2CC2)c1	x	x	-0.7	0.4	0.6
SMILES	HCT116 PTEN-null	HCT116 bCat-KO	Lmaj promast	PMI act	PMI act hi M6P
COCCOC(=O)C1=C(C)NC(=O)NC1c1cn(-c2ccccc2)nc1-c1cccs1 (stereo unspecified)	94.5	99.1	-1.6	1.1	0.9
Cc1nn(-c2ccccc2)c(Cl)c1/C=C/C(=O)c1ccccc1	4.4	7.8	69.2*	1.1	1.2
Cc1cccc(C2c3[nH]c4ccccc4c3CCN2Cc2cccn2-c2ncccn2)c1 (stereo unspecified)	x	x	59.5*	0.9	1
Cn1nc(CC(=O)Nc2ccc(N3CCN(C(=O)OC(C)(C)C)CC3)cc2)c2ccccc2c1=O	1.1*	1.2*	38.6	1.2	1.2
CC(C)C(=O)Nc1ccc(C(=O)c2ccccc2)cc1	95.8	93.9	99.0*	1.2	1.2
Cc1ccc(Cl)cc1N1CCN(S(=O)(=O)c2ccc3c(c2)oc(=O)n3C)CC1	74.9	73.0	7.2	1	1
Cc1ccc(S(=O)(=O)Nc2ccccc2CNc2ccc(Br)cn2)cc1	64.7	69.2	9.2	0.8	0.8
Cc1ccc(C)c2[nH]c(=O)c(C(c3nnnn3Cc3ccccc3)N3CCc4ccccc4C3)cc12 (stereo unspecified)	78.4	82.9	73.4*	1.2	1.6
